Data from paper PMC10921549 (Journal of Agricultural and Food Chemistry, 2024).

Key:
OR8H1 = target: T1, OR8H1 (Homo sapiens, UniProt Q8NGG4); assay: HEK-293 cell-based cAMP luminescence; details: for agonist validation by concentration–response relation on OR8H1: human OR8H1; for KFO library screening response of OR8H1 (2σ-threshold): each KFO 300 μmol/L, normalized to OR8H1 response to 30 μmol/L TDN
T1 sequence (Q8NGG4 1-311): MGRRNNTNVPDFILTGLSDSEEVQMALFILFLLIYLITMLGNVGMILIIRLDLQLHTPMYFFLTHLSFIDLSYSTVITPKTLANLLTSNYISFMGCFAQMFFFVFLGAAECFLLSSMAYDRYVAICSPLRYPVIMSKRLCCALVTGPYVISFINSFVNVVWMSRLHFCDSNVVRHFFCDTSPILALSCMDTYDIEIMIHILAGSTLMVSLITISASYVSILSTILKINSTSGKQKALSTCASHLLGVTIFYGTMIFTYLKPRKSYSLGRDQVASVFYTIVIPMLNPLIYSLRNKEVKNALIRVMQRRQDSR
Method in brief: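 In HEK-293 cells expressing recombinant human OR8H1 with GloSensor cAMP luciferase, each of 180 GC-pure food odorants is applied at 300 μmol/L (n = 1, triplicate). After basal subtraction, mock is subtracted and responses are normalized to the 30 μmol/L reference agonist signal; the hit threshold is 2σ. For concentration–response, EC50 comes from a nonlinear Hill fit (slope ≤2.9, weighted by 0.1/SD). Results are mean ± SD.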

OR2W1 = details: present study and ref 50; cited from earlier work
[1] = cited from earlier work
ptOR8H1 = assay: HEK-293 cAMP luminescence assay, chimp ortholog ptOR8H1; assay type: cell-based, Pan troglodytes (chimpanzee); details: for response of chimp orthologue (concentration–response): ptOR8H1
Method in brief: (§1)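 HEK-293 cells (37 °C, 5% CO2, 100% humidity; high-glucose DMEM, 10% FBS, 2 mM L-glutamine, penicillin/streptomycin) transiently express the OR ortholog with a GloSensor cAMP luciferase, and luminescence is read after odorant application. Basal signal is subtracted, data are normalized to a reference odorant–receptor maximum, and mock is subtracted. EC50 comes from a Hill fit weighted by 0.1/SD, with slope ≤2.9. Results are mean ± SD; surface expression is checked by flow cytometry.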

ecOR8H1 = assay: HEK-293 cAMP luminescence assay, horse ortholog ecOR8H1; assay type: cell-based, Equus caballus (horse)
Method in brief: as §1

[2] = test system: 386 human OR types and 380 of their most frequent variants; assay: Screening of TDN against OR library of 766 cDNAs; assay type: cell-based; details: 100 μmol/L TDN, 766 OR cDNAs

With `CC(=O)c1ccc2ccccc2c1` [2-acetylnaphthalene] the “agonist validation by concentration–response relation on OR8H1” value (OR8H1) was “agonist for OR8H1”.
For `CC(=O)OCCc1ccccc1` [2-phenylethyl acetate], the “KFO library screening response of OR8H1 (2σ-threshold)” value (OR8H1) was “did not activate OR8H1”.
With `C=C(C)c1ccc(C)cc1` [Compound 1, 1-methyl-4-(prop-1-en-2-yl)benzene] the EC50 (OR8H1) was 336 ± 74.9 µM.
In the case of `C=CCc1ccc(OC)c(OC)c1` [Compound 2, 1,2-dimethoxy-4-prop-2-enylbenzene], the EC50 (OR8H1) is listed as 114 ± 20.1 µM and the “activation of OR2W1” value (OR2W1) is listed as “did not activate”.
Work on `COc1nccnc1C(C)C` [Compound 3, 2-methoxy-3-propan-2-ylpyrazine] yielded an EC50 (OR8H1) of 147 ± 8.64 µM.
In the case of `CCCc1ccc(O)c(OC)c1` [Compound 5, 2-methoxy-4-propylphenol], the “odor threshold (OT in water/EtOH (60/40))” value ([1]; water/EtOH (60/40)) is given as 1.9 ^b[35] μg/kg.
For `C=C(C)[C@@H]1CC=C(C)C(=O)C1` [Compound 6, (5R)-2-methyl-5-prop-1-en-2-ylcyclohex-2-en-1-one], the EC50 (OR8H1) was 193 ± 9.52 µM, the “KFO library screening response of OR8H1 (2σ-threshold)” value (OR8H1) was “false-negative responder” and the “agonist validation by concentration–response relation on OR8H1” value (OR8H1) was “agonist of OR8H1”.
For `CC(C)c1ccc(C=O)cc1` [Compound 7, 4-Propan-2-ylbenzaldehyde], the EC50 (OR8H1) is given as 92 ± 11.7 µM, the “response of chimp orthologue (concentration–response)” value (“response of chimp orthologue” below) (ptOR8H1) is given as “responded” and the “activation of OR2W1” value (OR2W1) is given as “did not activate”.
With `CC1=CCC(C(C)(C)S)CC1` (stereo not drawn) [Compound 8, 2-(4-methylcyclohex-3-en-1-yl)propane-2-thiol] the EC50 (OR8H1) was 206 ± 80.8 µM and the “response of chimp orthologue” value (ptOR8H1) was “responded”.
In the case of `Cc1ccc2c(c1)C=CCC2(C)C` [TDN, 1,1,6-trimethyl-1,2-dihydronaphthalene], the EC50 (OR8H1) is reported as 32 ± 6.09 µM, the EC50 (ptOR8H1; chimp ptOR8H1 in HEK-293, n = 3) is reported as 37.8 ± 29.1 µM and the “response of chimp orthologue” value (ptOR8H1) is reported as “responded”. The “efficacy lower than at the human receptor” value (ptOR8H1; ptOR8H1 versus human OR8H1) was roughly 7 fold, the “response of horse orthologue to TDN” value (ecOR8H1) was “nonresponding” and the “receptor activation above 3σ-threshold in OR library screening” value [2] was “exclusively activated a single OR above a 3σ-threshold: OR8H1”. For the same molecule, the “odor (detection) threshold in Riesling wine” value ([1]; Riesling wine) was 2.3 µg/L, the “odor threshold, originally reported” value [1] was 20 µg/L and the detection threshold ([1]; spiked model wine) was 2 µg/L.
